{"source": "ChEMBL document CHEMBL4837222", "about": "“Design and synthesis of novel benzothiophene analogs as selective estrogen receptor covalent antagonists against breast cancer” (Eur J Med Chem, 2021)", "key": {"[1]": {"target": "T1, Estrogen receptor (Homo sapiens) (UniProt P03372)", "T1 sequence (whole entry)": "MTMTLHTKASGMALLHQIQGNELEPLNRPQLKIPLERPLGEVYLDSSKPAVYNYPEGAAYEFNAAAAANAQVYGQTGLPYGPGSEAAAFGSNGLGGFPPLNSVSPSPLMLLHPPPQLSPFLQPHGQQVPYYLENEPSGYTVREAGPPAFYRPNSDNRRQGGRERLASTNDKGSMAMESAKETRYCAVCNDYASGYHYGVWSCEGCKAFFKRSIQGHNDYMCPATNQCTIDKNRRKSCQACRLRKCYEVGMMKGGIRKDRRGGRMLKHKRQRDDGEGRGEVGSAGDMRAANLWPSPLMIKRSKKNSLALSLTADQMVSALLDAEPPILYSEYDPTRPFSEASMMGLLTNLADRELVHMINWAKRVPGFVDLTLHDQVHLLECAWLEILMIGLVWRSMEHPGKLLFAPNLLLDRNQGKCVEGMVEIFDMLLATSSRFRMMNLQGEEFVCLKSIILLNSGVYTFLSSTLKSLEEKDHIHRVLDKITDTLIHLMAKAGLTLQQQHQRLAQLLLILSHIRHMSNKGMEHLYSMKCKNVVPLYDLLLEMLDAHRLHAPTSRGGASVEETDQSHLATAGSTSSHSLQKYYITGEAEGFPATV", "assay": "Covalent antagonist activity at ERalpha in human MCF7 cells assessed as decrease in estradiol-induced TFF1 mRNA expression level at 0.25 to 10 uM measured after 24 hrs by RT-PCR analysis", "assay_type": "cell-based", "conditions": "filed as antagonist, dose 0.25-10 µM", "in_short": "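MCF-7 cells stimulated with estradiol, then co-incubated 24 h with compound at 0.25, 0.5, 1 and 10 µM. RNA was reverse-transcribed and GREB1 or TFF1 measured by SYBR Green qPCR: 95 °C 10 min, then 40 cycles of 95 °C 5 s, 60 °C 60 s, 95 °C 15 s. Normalised to GAPDH, ΔΔCT method.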"}, "MCF7 [2]": {"system": "MCF7", "assay": "Induction of apoptosis in human MCF7 cells assessed as live cells at 10 uM incubated for 24 hrs by AnnexinV-FITC/propidium iodide staining based flow cytometric analysis (reference value: 98.1%)", "assay_type": "functional"}, "Estrogen receptor": {"target": "T2, Estrogen receptor (Homo sapiens, UniProt P03372)", "T2 sequence (P03372 whole entry)": "T1 sequence (whole entry)", "assay": "Induction of ERalpha activity in human ishikawa cells assessed as induction of cell proliferation at 156 to 5000 nM measured after 3 days", "assay_type": "cell-based", "conditions": "72 h, 5 µM, dose 156-5000 nM, time 3 day"}, "MCF7 [3]": {"system": "MCF7", "assay": "Cell cycle arrest in human MCF7 cells assessed as accumulation at G0/G1 phase at 10 uM measured after 48 hrs by propidium iodide staining based flow cytometric analysis (reference value: 24.44%)", "assay_type": "functional"}, "[4]": {"target": "T1, Estrogen receptor (Homo sapiens)", "assay": "Covalent antagonist activity at ERalpha receptor in human ishikawa cells assessed as suppression of E2-stimulated PGR expression at 0.25 to 10 uM measured after 3 days by RT-PCR analysis", "assay_type": "cell-based", "conditions": "filed as antagonist, dose 0.25-10 µM, time 3.0 day", "in_short": "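Ishikawa cells stimulated with E2 and exposed 3 days to compound at 0.25, 0.5, 1 and 10 µM. PGR mRNA quantified by SYBR Green real-time PCR, normalised to GAPDH, ΔΔCT method.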"}, "[5]": {"assay": "Half life in rat liver microsomes", "assay_type": "ADME, Microsome"}, "MCF7 [6]": {"system": "MCF7", "assay": "Cell cycle arrest in human MCF7 cells assessed as accumulation at S phase at 10 uM measured after 48 hrs by propidium iodide staining based flow cytometric analysis (reference value: 63.32%)", "assay_type": "functional"}, "MCF7 [7]": {"system": "MCF7", "assay": "Cell cycle arrest in human MCF7 cells assessed as accumulation at G2/M phase at 1 uM measured after 48 hrs by propidium iodide staining based flow cytometric analysis (reference value: 12.24%)", "assay_type": "functional"}, "MCF7 [8]": {"system": "MCF7", "assay": "Cell cycle arrest in human MCF7 cells assessed as accumulation at S phase at 5 uM measured after 48 hrs by propidium iodide staining based flow cytometric analysis (reference value: 63.32%)", "assay_type": "functional"}, "MCF7 [9]": {"system": "MCF7", "assay": "Induction of apoptosis in human MCF7 cells assessed as live cells at 5 uM incubated for 24 hrs by AnnexinV-FITC/propidium iodide staining based flow cytometric analysis (reference value: 98.1%)", "assay_type": "functional"}, "MCF7 [10]": {"system": "MCF7", "assay": "Induction of apoptosis in human MCF7 cells assessed as late apoptotic cells at 1 uM incubated for 24 hrs by AnnexinV-FITC/propidium iodide staining based flow cytometric analysis (reference value: 0.7%)", "assay_type": "functional"}, "[11]": {"assay": "Lipophilicity, logD of compound", "assay_type": "physicochemical", "conditions": "octanol/water"}, "[12]": {"assay": "Intrinsic clearance in rat", "assay_type": "ADME"}, "MCF7 [13]": {"system": "MCF7", "assay": "Induction of apoptosis in human MCF7 cells assessed as live cells at 1 uM incubated for 24 hrs by AnnexinV-FITC/propidium iodide staining based flow cytometric analysis (reference value: 98.1%)", "assay_type": "functional"}, "MCF7 [14]": {"system": "MCF7", "assay": "Downregulation of ERalpha expression in human MCF7 cells at 0.5 uM incubated for 24 hrs by Western blot assay", "assay_type": "functional, cell-based", "in_short": "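MCF-7 cells were kept in phenol red-free DMEM/F12 with 10% serum for 72 h before plating, then treated at 125, 250 and 500 nM for 24 h. Cells were lysed in RIPA buffer, protein was measured by BCA, and equal amounts were run on 10% SDS-PAGE and transferred to PVDF. ERα band intensity was normalized to GAPDH in each repeat.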"}, "MCF7 [15]": {"system": "MCF7", "assay": "Induction of apoptosis in human MCF7 cells assessed as necrotic cells at 1 uM incubated for 24 hrs by AnnexinV-FITC/propidium iodide staining based flow cytometric analysis (reference value: 0.4%)", "assay_type": "functional"}, "MCF7 [16]": {"system": "MCF7", "assay": "Antiproliferative activity against human MCF7 cells assessed as reduction in cell growth incubated for 48 hrs by CCK8 assay", "assay_type": "functional, cell-based", "conditions": "MCF7, 48 h", "in_short": "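CCK-8 viability assay. Cells seeded at 4000/well in 10% FBS medium for 24 h, then given compound diluted from DMSO stocks into 2% FBS medium at 100, 50, 25, 12.5, 6.25 and 3.125 µM (0.1% DMSO final). After 48 h, CCK-8 was added (0.5 mg/mL) for 2 h at 37 °C and OD450 read. Triplicates; IC50 fitted from mean viability.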"}, "MCF7 [17]": {"system": "MCF7", "assay": "Induction of apoptosis in human MCF7 cells assessed as necrotic cells at 10 uM incubated for 24 hrs by AnnexinV-FITC/propidium iodide staining based flow cytometric analysis (reference value: 0.4%)", "assay_type": "functional"}, "MCF7 [18]": {"system": "MCF7", "assay": "Induction of apoptosis in human MCF7 cells assessed as early apoptotic cells at 10 uM incubated for 24 hrs by AnnexinV-FITC/propidium iodide staining based flow cytometric analysis (reference value: 0.8%)", "assay_type": "functional"}, "MCF7 [19]": {"system": "MCF7", "assay": "Induction of apoptosis in human MCF7 cells assessed as late apoptotic cells at 5 uM incubated for 24 hrs by AnnexinV-FITC/propidium iodide staining based flow cytometric analysis (reference value: 0.7%)", "assay_type": "functional"}, "MCF7 [20]": {"system": "MCF7", "assay": "Cell cycle arrest in human MCF7 cells assessed as accumulation at G2/M phase at 5 uM measured after 48 hrs by propidium iodide staining based flow cytometric analysis (reference value: 12.24%)", "assay_type": "functional"}, "MCF7 [21]": {"system": "MCF7", "assay": "Downregulation of ERalpha expression in human MCF7 cells at 5 uM incubated for 24 hrs by DAPI staining based immunofluorescence microscopy", "assay_type": "functional, cell-based", "in_short": "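MCF-7 cells on glass slides treated 24 h at 5 µM, washed with PBS and fixed with pre-cooled acetone. ERα immunostained with a red fluorescent label, nuclei counterstained with DAPI; ERα fluorescence intensity quantified.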"}}, "note": "The source made the active and inactive calls. The calls are words filed in the database; no cut-off is given here.", "data": [{"compound": "O=C(/C=C/CNCCOc1ccc(Oc2c(-c3ccc(F)cc3)sc3cc(O)ccc23)cc1)N1CCC1", "values": [{"measurement": "inhibition", "setting": "[1]", "value": "Dose-Dependent Effect"}, {"measurement": "Activity", "setting": "MCF7 [2]", "value": 73.6, "unit": "%"}, {"measurement": "Activity", "setting": "Estrogen receptor", "value": "Not Active"}, {"measurement": "Activity", "setting": "MCF7 [3]", "value": 42.95, "unit": "%"}, {"measurement": "inhibition", "setting": "[4]", "value": "Active"}, {"measurement": "half-life", "setting": "[5]", "value": 38.1, "unit": "min"}, {"measurement": "Activity", "setting": "MCF7 [6]", "value": 38.75, "unit": "%"}, {"measurement": "Activity", "setting": "MCF7 [7]", "value": 17.36, "unit": "%"}, {"measurement": "Activity", "setting": "MCF7 [8]", "value": 46.98, "unit": "%"}, {"measurement": "Activity", "setting": "MCF7 [9]", "value": 87.9, "unit": "%"}, {"measurement": "Activity", "setting": "MCF7 [10]", "value": 1.2, "unit": "%"}, {"measurement": "logD", "setting": "[11]", "value": 1.67}, {"measurement": "CLint scaled", "setting": "[12]", "value": 65.1, "unit": "mL/min/kg"}, {"measurement": "Activity", "setting": "MCF7 [13]", "value": 97.8, "unit": "%"}, {"measurement": "inhibition", "setting": "MCF7 [14]", "value": "Active"}, {"measurement": "Activity", "setting": "MCF7 [15]", "value": 0.2, "unit": "%"}, {"measurement": "IC50", "setting": "MCF7 [16]", "value": 7.34, "unit": "µM"}, {"measurement": "Activity", "setting": "MCF7 [17]", "value": 0.5, "unit": "%"}, {"measurement": "Activity", "setting": "MCF7 [18]", "value": 12.5, "unit": "%"}, {"measurement": "Activity", "setting": "MCF7 [19]", "value": 6.4, "unit": "%"}, {"measurement": "Activity", "setting": "MCF7 [20]", "value": 15.48, "unit": "%"}, {"measurement": "inhibition", "setting": "MCF7 [21]", "value": "Active"}]}]}
